According to ChEMBL document CHEMBL4028890, “A Positive Allosteric Modulator of the Serotonin 5-HT2C Receptor for Obesity” (J Med Chem, 2017):
Blank lines part the entries; values can stand above or below the molecule they belong to. Activity calls are given as the source filed them. The calls are words filed in the database; no cut-off is given here.

Columns and labels:
[1] = target: T1, 5-hydroxytryptamine receptor 2C (Homo sapiens) (UniProt P28335); experiment: Positive allosteric modulation of human 5-HT2C receptor expressed in human HeLa-K1 cells assessed as potentiation of 5-HT-induced inositol monophosphate release at 10 uM after 20 mins by HTRF assay relative to control; type: functional, cell-based
T1 sequence (whole entry): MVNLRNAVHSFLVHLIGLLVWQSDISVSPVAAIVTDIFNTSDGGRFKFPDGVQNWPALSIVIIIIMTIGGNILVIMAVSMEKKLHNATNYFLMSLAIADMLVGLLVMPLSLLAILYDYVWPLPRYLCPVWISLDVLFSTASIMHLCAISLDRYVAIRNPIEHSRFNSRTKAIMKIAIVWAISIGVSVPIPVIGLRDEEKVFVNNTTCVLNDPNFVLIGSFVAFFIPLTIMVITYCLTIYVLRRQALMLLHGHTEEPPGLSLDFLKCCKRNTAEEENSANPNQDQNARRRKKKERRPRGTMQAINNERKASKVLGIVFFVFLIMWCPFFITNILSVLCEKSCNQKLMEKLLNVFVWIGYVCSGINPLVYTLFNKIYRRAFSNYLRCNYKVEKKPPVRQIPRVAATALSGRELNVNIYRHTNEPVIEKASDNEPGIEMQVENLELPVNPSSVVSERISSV
Summary of the method: (§1)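 IP-One HTRF assay in CHO-K1 cells (human 5-HT2A, 5-HT2B) or HeLa-K1 cells (human 5-HT2C), seeded and grown 24 h at 37 °C. Test compound and/or 5-HT added in stimulation buffer, then 20 min at 37 °C before IP1 read-out. Data normalized to 5-HT maximal effect and fitted by nonlinear regression. Triplicates, mean ± SD.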

Rattus norvegicus [2] = organism: Rattus norvegicus; experiment: Toxicity in Wistar rat assessed as induction of malaise at 0.4 M measured 30 mins for 2 days by conditioned taste aversion test; conditions: in vivo, 0.5 h
Summary of the method: (§2)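 Rats water-deprived 24 h, then trained to drink from a graded bottle in 30 min sessions for 4 days. On day 5, 0.1% saccharin replaced water, and 30 min later rats got ip vehicle, compound (2 mg/kg) or LiCl (0.4 M, 7.5 mL/kg). Water intake was recorded over 30 min on the next 2 days, then a water or saccharin choice was measured.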

[3] = target: T1, 5-hydroxytryptamine receptor 2C (Homo sapiens); experiment: Displacement of [3H]-LSD from human 5-HT2C receptor expressed in human HeLa-K1 cell membranes at 10 uM after 60 mins relative to control
Summary of the method: (§3)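 Membranes from 5-HT2C-HeLa cells with test compound (10 μM) in 50 mM Tris-HCl pH 7.4. Radioligands: [3H]mesulergine 4 nM, [3H]LSD 2 nM (15 μg protein each), [3H]clozapine 15 nM (20 μg), 60 min at 27 °C. [3H]5-HT 2 nM (60 μg), 180 min at 4 °C. Nonspecific binding with 10 μM mianserin. Filtered and washed, then counted. Triplicates, mean ± SD.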

Rattus norvegicus [4] = experiment: Toxicity in Wistar rat assessed as induction of malaise at 2 mg/kg, ip measured 30 mins for 2 days by conditioned taste aversion test; type: organism-based; conditions: in vivo; summary of the method: as §2
[5] = Ratio of drug level in brain to plasma in Wistar rat at 10 mg/kg, ip measured up to 6 hrs; type: ADME, organism-based; conditions: read-out: BPR
Rattus norvegicus [6] = experiment: Antiobesity activity in restricted food access Wistar rat model assessed as reduction in body weight at 2 mg/kg, ip administered 30 mins prior to food presentation measured after 4 hrs on every day for 7 days; type: functional, organism-based
Summary of the method: (§4)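 Rats had food for 4 h/day. Once the feeding baseline was stable, compound (2 mg/kg ip) or vehicle was given 30 min before food presentation. Food and water intake read at the end of the 4 h period. Repeated on 7 consecutive days, with total intake and body weight tracked. Mean ± SEM, n ≥ 8.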

Rattus norvegicus [7] = experiment: Antiobesity activity in Wistar rat assessed as reduction in food intake at 10 mg/kg, ip after 4 hrs relative to control; type: functional; parameters: scale not given: the % may be the effect or the level left
Summary of the method: (§5)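 Male Wistar rats, 200−250 g, 10−12 weeks, food-deprived 16 h before refeeding. Test compound given ip in sterile saline. Sertraline, ketanserin (2 mg/kg) or 5-HT2C antagonist (3 mg/kg) was given ip 30 min before the test compound. Food and water intake measured 30, 60, 120 and 240 min after food presentation. Mean ± SEM, at least 8 rats per group.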

[8] = target: T1, 5-hydroxytryptamine receptor 2C (Homo sapiens); experiment: Displacement of [3H]-LSD from human 5-HT2C receptor expressed in human HeLa-K1 cell membranes at 1 uM after 60 mins relative to control
Rattus norvegicus [9] = experiment: Antiobesity activity in continuous food access Wistar rat model assessed as reduction in body weight at 2 mg/kg, ip administered daily for 7 days; type: functional, organism-based
Summary of the method: (§6)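 Wistar rats made obese on 60% fat diet (5.24 kcal/g) for 8 weeks. Free-feeding rats got a daily ip injection of compound (2 mg/kg) or vehicle for 7 days. Daily chow intake (kcal/kg body weight) and body weight gain (g) recorded. Mean ± SEM, n ≥ 8 per group.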

[10] = target: T2, 5-hydroxytryptamine receptor 2A (Homo sapiens, UniProt P28223); experiment: Positive allosteric modulation of human 5-HT2A receptor expressed in CHO-K1 cells assessed as potentiation of 5-HT-induced inositol monophosphate release at 10 uM after 20 mins by HTRF assay; type: cell-based; summary of the method: as §1
T2 sequence (P28223 whole entry): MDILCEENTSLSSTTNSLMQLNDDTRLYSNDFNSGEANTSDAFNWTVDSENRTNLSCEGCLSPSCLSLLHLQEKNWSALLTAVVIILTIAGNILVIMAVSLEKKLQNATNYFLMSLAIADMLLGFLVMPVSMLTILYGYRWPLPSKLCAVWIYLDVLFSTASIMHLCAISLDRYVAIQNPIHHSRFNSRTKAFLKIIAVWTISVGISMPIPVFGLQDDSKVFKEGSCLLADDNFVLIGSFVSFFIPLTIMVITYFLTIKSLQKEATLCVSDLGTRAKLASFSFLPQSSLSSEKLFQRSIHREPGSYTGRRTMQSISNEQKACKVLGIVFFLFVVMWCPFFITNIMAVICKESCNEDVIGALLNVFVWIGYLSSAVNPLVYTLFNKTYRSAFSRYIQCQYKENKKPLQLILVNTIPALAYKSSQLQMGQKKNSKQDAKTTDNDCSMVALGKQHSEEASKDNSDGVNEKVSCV

Rattus norvegicus [11] = experiment: Antiobesity activity in Wistar rat assessed as reduction in food intake at 1 mg/kg, ip after 4 hrs in presence of 5-HT2C antagonist SB-242084; type: functional, organism-based; summary of the method: as §5
Rattus norvegicus [12] = experiment: Antiobesity activity in Wistar rat assessed as reduction in food intake at 2 mg/kg, ip after 4 hrs in presence of 5-HT2A antagonist ketanserin; type: functional, organism-based; summary of the method: as §5
[13] = target: T1, 5-hydroxytryptamine receptor 2C (Homo sapiens); experiment: Displacement of [3H]-mesulergine from human 5-HT2C receptor expressed in human HeLa-K1 cell membranes at 10 uM after 60 mins relative to control; summary of the method: as §3
[14] = target: T1, 5-hydroxytryptamine receptor 2C (Homo sapiens); experiment: Intrinsic agonist activity at human 5-HT2C receptor expressed in human HeLa-K1 cells assessed as induction of inositol monophosphate release after 20 mins by HTRF assay; type: functional, cell-based; summary of the method: as §1
Rattus norvegicus [15] = experiment: Antiobesity activity in restricted food access Wistar rat model assessed as reduction in food intake at 2 mg/kg, ip administered 30 mins prior to food presentation measured after 4 hrs on every day for 7 days; type: functional, organism-based; summary of the method: as §4
[16] = target: T3, 5-hydroxytryptamine receptor 2B (Homo sapiens, UniProt P41595); experiment: Intrinsic agonist activity at human 5-HT2B receptor expressed in CHO-K1 cells assessed as induction of inositol monophosphate release at 10 uM after 20 mins by HTRF assay; type: cell-based; summary of the method: as §1
T3 sequence (P41595 whole entry): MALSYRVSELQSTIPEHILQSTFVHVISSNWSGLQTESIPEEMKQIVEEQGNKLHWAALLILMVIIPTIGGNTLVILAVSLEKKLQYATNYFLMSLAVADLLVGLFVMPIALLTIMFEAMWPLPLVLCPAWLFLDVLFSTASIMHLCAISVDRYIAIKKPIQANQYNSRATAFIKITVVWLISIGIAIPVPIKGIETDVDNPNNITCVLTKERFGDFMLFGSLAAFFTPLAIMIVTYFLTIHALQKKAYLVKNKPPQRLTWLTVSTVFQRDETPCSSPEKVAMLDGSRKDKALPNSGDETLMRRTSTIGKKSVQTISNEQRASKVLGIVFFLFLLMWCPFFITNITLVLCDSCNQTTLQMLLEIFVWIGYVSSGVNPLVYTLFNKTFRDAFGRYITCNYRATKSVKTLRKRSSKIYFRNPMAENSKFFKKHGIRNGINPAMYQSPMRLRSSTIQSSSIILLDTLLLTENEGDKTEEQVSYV

Rattus norvegicus [17] = experiment: Toxicity in Wistar rat assessed as induction of hypolocomotion at 0.5 to 2 mg/kg, ip after 30 mins by elevated plus maze test; type: organism-based; conditions: in vivo, 0.5 h
Summary of the method: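 Maze-naive rats handled for 7 days. Placed in the centre facing an open arm 30 min after ip dosing. Open-arm entries and % time in open arms scored over 5 min. No retesting.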

[18] = target: T2, 5-hydroxytryptamine receptor 2A; experiment: Intrinsic agonist activity at human 5-HT2A receptor expressed in CHO-K1 cells assessed as induction of inositol monophosphate release at 10 uM after 20 mins by HTRF assay; type: cell-based; summary of the method: as §1
[19] = target: T1, 5-hydroxytryptamine receptor 2C (Homo sapiens); experiment: Displacement of [3H]-clozapine from human 5-HT2C receptor expressed in human HeLa-K1 cell membranes at 10 uM after 60 mins relative to control; summary of the method: as §3
[20] = target: T1, 5-hydroxytryptamine receptor 2C (Homo sapiens); experiment: Positive allosteric modulation of human 5-HT2C receptor expressed in human HeLa-K1 cells assessed as potentiation of 5-HT-induced inositol monophosphate release at 1 uM after 20 mins by HTRF assay relative to control; type: functional, cell-based
Rattus norvegicus [21] = experiment: In vivo positive allosteric modulation of serotonin-induced feeding suppression in Wistar rat at 0.5 mg/kg, ip after 4 hrs in presence of 2 mg/kg selective serotonin reuptake inhibitor sertraline; type: functional, organism-based; summary of the method: as §5
[22] = target: T1, 5-hydroxytryptamine receptor 2C (Homo sapiens); experiment: Displacement of [3H]-5-HT from human 5-HT2C receptor expressed in human HeLa-K1 cell membranes at 10 uM after 180 mins relative to control; summary of the method: as §3
[23] = target: T1, 5-hydroxytryptamine receptor 2C (Homo sapiens); experiment: (§7) Positive allosteric modulation of human 5-HT2C receptor expressed in human HeLa-K1 cells assessed as potentiation of 5-HT-induced inositol monophosphate release after 20 mins by HTRF assay; type: functional, cell-based; summary of the method: as §1
[24] = target: T4, 5-hydroxytryptamine receptor 2C (Homo sapiens, UniProt P28335); experiment: as §7; type: functional, cell-based; summary of the method: as §1
T4 sequence (P28335 whole entry): T1 sequence (whole entry)

Rattus norvegicus [25] = experiment: Toxicity in Wistar rat assessed as induction of hypolocomotion at 2 mg/kg, ip after 30 mins by open field test; type: organism-based; conditions: in vivo, 0.5 h
Summary of the method: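 Rats handled for 7 days before testing. Tested 30 min after ip dosing (2 mg/kg), placed in the centre of the open field. Distance walked was recorded automatically over 10 min. No retesting.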

Rattus norvegicus [26] = experiment: Antiobesity activity in continuous food access Wistar rat model assessed as reduction in food intake at 2 mg/kg, ip administered daily for 7 days; type: functional, organism-based; summary of the method: as §6
Rattus norvegicus [27] = experiment: In vivo positive allosteric modulation of serotonin-induced feeding suppression in Wistar rat at 2 mg/kg, ip after 4 hrs in presence of 5 mg/kg selective serotonin reuptake inhibitor sertraline; type: functional, organism-based; summary of the method: as §5
[28] = target: T3, 5-hydroxytryptamine receptor 2B; experiment: Positive allosteric modulation of human 5-HT2B receptor expressed in CHO-K1 cells assessed as potentiation of 5-HT-induced inositol monophosphate release at 10 uM after 20 mins by HTRF assay; type: cell-based; summary of the method: as §1
Rattus norvegicus [29] = experiment: Antiobesity activity in Wistar rat assessed as reduction in food intake at 2 mg/kg, ip after 4 hrs; type: functional, organism-based
Summary of the method: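 Male Wistar rats, 200−250 g, aged 10−12 weeks, food-deprived 16 h before refeeding. Compound given ip in sterile saline; food and water intake measured at 30, 60, 120 and 240 min after food presentation. Where used, antagonist (3 mg/kg, ip) or other pretreatments were injected 30 min before the compound. Mean ± SEM, at least eight rats per group.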

Activity [1]: 9%
SMILES: Fc1cc(Cl)ccc1Cn1cc(CNc2cccnc2)c2ccccc21

Activity [1]: 8%
SMILES: FC(F)(F)c1ccc(Cn2cc(CNc3cccnc3)c3ccccc32)cc1

Activity [1]: 0%
SMILES: COc1cccc(Cn2cc(CNc3cccnc3)c3ccccc32)c1

Activity [1]: 9%
SMILES: c1ccc(Cn2cc(CNc3cccnn3)c3ccccc32)cc1

Activity [1]: 7%
SMILES: N#Cc1ccc(Cn2cc(CNc3cccnc3)c3ccccc32)cc1

Activity [1]: 7%
SMILES: N#Cc1ccccc1Cn1cc(CNc2cccnc2)c2ccccc21

Activity [1]: 0%
SMILES: FC(F)(F)c1cccc(Cn2cc(CNc3cccnc3)c3ccccc32)c1

Activity [1]: 9%
SMILES: Fc1ccc(Cn2cc(CNc3cccnc3)c3ccccc32)cc1

Activity [1]: 22%
SMILES: N#Cc1cccc(Cn2cc(CNc3cccnc3)c3ccccc32)c1

Activity [1]: 24%
SMILES: Cc1ccc(Cn2cc(CNc3cccnc3)c3ccccc32)cc1

Continued, molecule first:

SMILES: c1ccc(Cn2cc(CNc3cncnc3)c3ccccc32)cc1
Activity [1]: 20%

SMILES: c1ccc(Cn2cc(CNc3cnccn3)c3ccccc32)cc1
Activity [1]: 0%

SMILES: Cc1ccncc1NCc1cn(Cc2ccccc2)c2ccccc12
Activity [1]: 21%

SMILES: [Cl-].[Li+] [CHLOROLITHIUM]
Activity (Rattus norvegicus [2]): Toxic

SMILES: Fc1ccccc1Cn1cc(CNc2cccnc2)c2ccccc21
Activity [1]: 6%

SMILES: c1cncc(NCc2cn(CC3CC3)c3ccccc23)c1
Activity [1]: 0%

SMILES: c1ccc(Cn2cc(CNc3cccnc3)c3ccccc32)cc1
inhibition [3]: 67%
Activity (Rattus norvegicus [4]): Non-Toxic
Kp at 6 h [5]: 3.8
Activity (Rattus norvegicus [6]): Active
Activity (Rattus norvegicus [7]): 50%
inhibition [8]: 21%
Activity (Rattus norvegicus [9]): Active
Activity [10]: Not Active
Activity (Rattus norvegicus [11]): Active
Activity (Rattus norvegicus [12]): Active
inhibition [13]: 26%
Activity [14]: inactive
Activity (Rattus norvegicus [15]): Active
Activity [16]: Not Active
Activity (Rattus norvegicus [17]): Toxic
Activity [18]: Not Active
inhibition [19]: 36%
Activity [1]: 35%
Activity [20]: 28%
Activity (Rattus norvegicus [21]): Active
inhibition [22]: 37%
Activity [23]: Dose-dependent effect
EC50 [24]: 16 nM
Activity (Rattus norvegicus [25]): Toxic
Activity (Rattus norvegicus [26]): Active
Activity (Rattus norvegicus [27]): Active
Activity [28]: Not Active
Activity (Rattus norvegicus [29]): Active

SMILES: c1ccc(Cn2cc(CNc3cccnc3)c3ccccc32)nc1
Activity [1]: 0%

SMILES: COc1ccc(Cn2cc(CNc3cccnc3)c3ccccc32)cc1
Activity [1]: 6%

SMILES: Fc1cccc(Cn2cc(CNc3cccnc3)c3ccccc32)c1
Activity [1]: 22%
